ChEMBL document CHEMBL1208674, “Synthesis and anti-mycobacterial evaluation of some pyrazine-2-carboxylic acid hydrazide derivatives” (Eur J Med Chem, 2010)
≈ marks a conversion by molar mass, not a printed value.

Experiments:
[1] = system: Mycobacterium tuberculosis; assay: Antimycobacterial activity against Mycobacterium tuberculosis H37Rv by microplate Alamar blue assay; assay type: functional, organism-based
Summary of the method: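 M. tuberculosis H37Rv (ATCC 27294) grown in BACTEC 12B medium, broth microdilution read by Alamar Blue (MABA). Ten 2-fold dilutions, typically 100 to 0.19 µg/mL. IC90 = concentration giving 90% fluorescence reduction relative to controls; IC50 at 50%. Both taken from dose-response curve by curve fitting. Run alongside a parallel VERO cytotoxicity assay.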

[2] = Cytotoxicity against african green monkey Vero cells after 72 hrs by Cell titer Glo assay; assay type: cell-based; conditions: chlorocebus sabaeus
Summary of the method: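 VERO cells exposed to compounds for 72 h, run in parallel with the M. tuberculosis dose-response assay. Viability read by ATP-based luminescence (Cell Titer-Glo). CC50 taken from the dose-response curve by curve fitting.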

**Q.** For COc1cc(/C=N/NC(=O)c2cnccn2)ccc1O, which IC50 [1] is on record?
**A.** > 100 µg/mL

**Q.** What about the IC90 [1] of the same molecule?
**A.** > 100 µg/mL

**Q.** And the CC50 at 72 h [2]?
**A.** > 30 µg/mL

**Q.** For NNC(=O)c1cnccn1 [PYRAZINE CARBOXYLIC ACID HYDRAZIDE], which IC50 [1] is on record?
**A.** > 100 µg/mL

**Q.** What about the IC90 [1] of the same molecule?
**A.** > 100 µg/mL

**Q.** And the CC50 at 72 h [2]?
**A.** > 30 µg/mL

**Q.** With O=C(N/N=C/c1ccc(O)cc1)c1cnccn1 as the molecule, how does the IC50 [1] read?
**A.** > 100 µg/mL

**Q.** What about the IC90 [1] of the same molecule?
**A.** > 100 µg/mL

**Q.** And the CC50 at 72 h [2]?
**A.** > 30 µg/mL

**Q.** With CCNC(=S)NNC(=O)c1cnccn1 as the molecule, how does the IC50 [1] read?
**A.** 11.4 µg/mL (≈ 50.5 µM)

**Q.** What about the IC90 [1] of the same molecule?
**A.** 16.9 µg/mL (≈ 74.9 µM)

**Q.** What about the CC50 at 72 h [2] of the same molecule?
**A.** 29.8 µg/mL (≈ 132 µM)

**Q.** Which IC50 [1] does the source give for COc1ccc2nc(Cl)c(/C=N/NC(=O)c3cnccn3)cc2c1 here?
**A.** > 100 µg/mL

**Q.** And the IC90 [1]?
**A.** > 100 µg/mL

**Q.** What about the CC50 at 72 h [2] of the same molecule?
**A.** 5.37 µg/mL (≈ 15.7 µM)

**Q.** Which results are given for O=C(N/N=C/c1ccccc1O)c1cnccn1?
**A.** IC50 [1]: > 100 µg/mL; IC90 [1]: > 100 µg/mL; CC50 at 72 h [2]: 11.4 µg/mL (≈ 47.2 µM)

**Q.** What does the source list for Nc1cccc(/C=N/NC(=O)c2cnccn2)c1?
**A.** IC50 [1]: > 100 µg/mL; IC90 [1]: > 100 µg/mL; CC50 at 72 h [2]: > 30 µg/mL

**Q.** What does the source list for Cc1ccc2nc(Cl)c(/C=N/NC(=O)c3cnccn3)cc2c1?
**A.** IC50 [1]: > 100 µg/mL; IC90 [1]: > 100 µg/mL; CC50 at 72 h [2]: > 30 µg/mL

**Q.** For COc1ccc(/C=N/NC(=O)c2cnccn2)cc1, which IC50 [1] is on record?
**A.** > 100 µg/mL

**Q.** What about the IC90 [1] of the same molecule?
**A.** > 100 µg/mL

**Q.** And the CC50 at 72 h [2]?
**A.** > 30 µg/mL

**Q.** Which IC50 [1] does the source give for COc1ccc(/C(C)=N/NC(=O)c2cnccn2)cc1 here?
**A.** > 100 µg/mL

**Q.** And the IC90 [1]?
**A.** > 100 µg/mL

**Q.** And the CC50 at 72 h [2]?
**A.** > 30 µg/mL

**Q.** For O=C(N/N=C/c1ccc(Cl)cc1)c1cnccn1, which IC50 [1] is on record?
**A.** > 100 µg/mL

**Q.** And the IC90 [1]?
**A.** > 100 µg/mL

**Q.** And the CC50 at 72 h [2]?
**A.** > 30 µg/mL

**Q.** Which IC50 [1] does the source give for C/C(=N\NC(=O)c1cnccn1)c1ccc(Br)cc1 here?
**A.** > 100 µg/mL

**Q.** And the IC90 [1]?
**A.** > 100 µg/mL

**Q.** What about the CC50 at 72 h [2] of the same molecule?
**A.** > 30 µg/mL

**Q.** Which IC50 [1] does the source give for O=C(N/N=C/c1cccc(O)c1)c1cnccn1 here?
**A.** > 100 µg/mL

**Q.** And the IC90 [1]?
**A.** > 100 µg/mL

**Q.** What about the CC50 at 72 h [2] of the same molecule?
**A.** > 30 µg/mL
